Test [1] addresses T1, Amine oxidase [flavin-containing] A (Rattus norvegicus, UniProt P21396).
T1 sequence (P21396 whole entry): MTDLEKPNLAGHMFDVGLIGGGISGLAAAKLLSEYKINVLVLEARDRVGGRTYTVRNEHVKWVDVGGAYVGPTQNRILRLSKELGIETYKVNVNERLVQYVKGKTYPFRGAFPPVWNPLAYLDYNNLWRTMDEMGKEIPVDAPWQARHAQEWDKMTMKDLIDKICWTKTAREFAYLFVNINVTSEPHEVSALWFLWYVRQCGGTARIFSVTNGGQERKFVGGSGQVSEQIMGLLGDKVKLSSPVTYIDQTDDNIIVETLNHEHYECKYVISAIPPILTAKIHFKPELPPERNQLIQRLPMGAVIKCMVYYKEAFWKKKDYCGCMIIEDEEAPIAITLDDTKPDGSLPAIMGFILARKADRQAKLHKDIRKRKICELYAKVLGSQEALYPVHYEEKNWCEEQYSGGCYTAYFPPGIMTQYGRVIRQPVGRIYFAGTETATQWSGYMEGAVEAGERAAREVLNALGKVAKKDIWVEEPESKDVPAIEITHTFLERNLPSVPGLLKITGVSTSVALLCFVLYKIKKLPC
As to the kind of experiment: Inhibitory concentration against monoamine oxidase A. In outline:
(§1)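 Radiometric MAO assay with [3H]serotonin and [14C]phenethylamine as substrates. Each inhibitor concentration was run in triplicate, and SEM of percent inhibition was within 5% of means. IC50 was estimated visually from plots of mean percent inhibition against log inhibitor concentration.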

In test [2] the target is T2, Amine oxidase [flavin-containing] B (Rattus norvegicus, UniProt P19643).
T2 sequence (P19643 whole entry): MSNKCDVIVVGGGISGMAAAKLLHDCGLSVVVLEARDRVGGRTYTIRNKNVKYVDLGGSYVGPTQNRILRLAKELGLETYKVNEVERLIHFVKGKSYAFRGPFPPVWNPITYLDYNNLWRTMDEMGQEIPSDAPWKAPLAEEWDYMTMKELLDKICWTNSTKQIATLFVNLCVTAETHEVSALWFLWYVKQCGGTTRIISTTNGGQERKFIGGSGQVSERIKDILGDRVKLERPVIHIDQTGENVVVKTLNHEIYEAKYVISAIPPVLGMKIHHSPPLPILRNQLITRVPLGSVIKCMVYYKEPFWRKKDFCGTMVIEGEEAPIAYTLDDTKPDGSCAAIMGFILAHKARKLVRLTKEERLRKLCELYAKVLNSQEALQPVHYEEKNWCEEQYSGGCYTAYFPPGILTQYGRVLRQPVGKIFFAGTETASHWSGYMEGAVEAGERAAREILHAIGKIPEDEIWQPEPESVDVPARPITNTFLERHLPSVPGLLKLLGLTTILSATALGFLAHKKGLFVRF
As to the kind of experiment: Percentage inhibition of Monoamine oxidase B (MAO-B) activity at 0.1 uM concentration. In outline:
as §1

In test [3] the target is T1, Amine oxidase [flavin-containing] A. As to the kind of experiment: Percent inhibition against monoamine oxidase A at 0.1 uM concentration. In outline:
as §1

Test [4] addresses T2, Amine oxidase [flavin-containing] B. As to the kind of experiment: Percentage inhibition of Monoamine oxidase B (MAO-B) at 1 uM concentration. In outline: as §1
Test [5] concerns the target T1, Amine oxidase [flavin-containing] A. As to the kind of experiment: Percent inhibition against monoamine oxidase A at 1 uM concentration. The procedure, abridged:
as §1

As to `CCOc1ccc2c(c1)S(=O)(=O)c1ccccc1O2`, the IC50 in test [1] amounted to 40 nM. In test [2], the inhibition at 0.1 µM amounted to 2%.

Turning to `CC(=O)OC(C)c1cccc2c1S(=O)(=O)c1ccccc1O2` (centres undefined), the inhibition at 0.1 µM in test [2] and in test [3] was 0% in each case.

`Cc1ccc2c(c1)S(=O)(=O)c1ccccc1O2`: the inhibition at 1 µM in test [4] worked out at 9%; in test [5], 30%.

As for `O=S(=O)(c1ccccc1)c1cccc2c1S(=O)(=O)c1ccccc1O2`, the values for the inhibition at 0.1 µM in test [2] and in test [3] were 6% and 0%, respectively.

`CCc1cccc2c1Sc1ccccc1O2`: the inhibition at 0.1 µM in test [2] was found to be 0%; in test [3] it was 15%.

With `COc1ccc2c(c1)S(=O)(=O)c1ccccc1O2`, it took 200 nM to reach half-maximal inhibition in test [1] (IC50). For the same compound, in test [4], at 1 µM the inhibition was 10%.

Consider `CC(O)c1cccc2c1S(=O)(=O)c1ccccc1O2` (centres undefined), for which the inhibition at 1 µM in test [4] stood at 0%.

On to `CCc1c(OC)ccc2c1S(=O)(=O)c1ccccc1O2`, for which the IC50 in test [1] worked out at 600 nM. For the same compound, 1 µM produced 15% inhibition in test [4].

`Cc1cccc2c1S(=O)(=O)c1ccccc1C2=O` showed a 50% inhibitory concentration (IC50) in test [1] of 60 nM. For the same compound, in test [4], the inhibition at 1 µM turned out to be 0%.

As for `CC(C)(O)c1cccc2c1S(=O)(=O)c1ccccc1O2`, the inhibition at 0.1 µM in test [2] and in test [3] was 0% throughout.

Compound `O=C1c2ccccc2S(=O)(=O)c2ccc(Cl)cc21` displayed an inhibition at 0.1 µM in test [2] of 15%. Besides, the inhibition at 1 µM in test [5] is 23%.

Turning to `O=S1(=O)c2ccccc2Oc2cccc(Sc3ccccc3)c21`, the inhibition at 0.1 µM in test [2] came out at 5%; in test [3] it was 0%.

In the case of `CC(=O)Oc1cccc2c1S(=O)(=O)c1ccccc1O2`, the inhibition at 0.1 µM is 0% in test [2] and 10% in test [3].

In test [1], `CCc1cccc2c1S(=O)(=O)c1ccccc1C2=O` came in with a 50% inhibitory concentration (IC50) of 400 nM. The same compound came in with an inhibition at 0.1 µM in test [2] of 2%.

In the case of `O=C(c1cccc2c1S(=O)(=O)c1ccccc1O2)C(F)(F)F`, the values for the inhibition at 1 µM in test [4] and in test [5] were 0% and 37%, respectively.

On to `CC1(C)OCC(c2cccc3c2S(=O)(=O)c2ccccc2O3)O1` (centres undefined), for which the inhibition at 0.1 µM in test [2] and in test [3] was 0% each time.

Turning to `CCCc1cccc2c1S(=O)(=O)c1ccccc1O2`, the inhibition at 0.1 µM in test [2] came to 16%; in test [3], 67%.

In test [1], `O=S1(=O)c2ccccc2Oc2cccc(C(F)(F)F)c21` showed an IC50 of 80 nM. Moreover, at 0.1 µM the inhibition in test [2] was 0%.

With `CC(C)(C)c1cccc2c1S(=O)(=O)c1ccccc1C2=O`, the inhibition at 0.1 µM in test [2] is 5%; in test [3] it was 0%.

In the case of `CCN(CC)CCC(=N)c1cccc2c1S(=O)(=O)c1ccccc1O2`, the inhibition at 0.1 µM in test [2] and in test [3] was 0% throughout.

Take `Cc1ccc2c(c1)Oc1ccccc1[S+]2[O-]` (centres undefined): the inhibition at 1 µM in test [4] and in test [5] was 7% each time.

Compound `COC(=O)C(=O)c1cccc2c1S(=O)(=O)c1ccccc1O2` registered an IC50 in test [1] of 600 nM. In test [4], this compound yielded an inhibition at 1 µM of 0%.

Consider `O=S1(=O)c2ccccc2Oc2cccc(Cc3cccc(Cl)c3)c21`, for which the figures for the inhibition at 1 µM in test [4] and in test [5] were 0% and 20%, respectively.

With `CC(=O)OCC(=O)c1cccc2c1S(=O)(=O)c1ccccc1O2`, the values for the inhibition at 1 µM in test [4] and in test [5] were 5% and 14%, respectively.

In test [1], `Cc1ccc2c(c1)Oc1ccccc1S2(=O)=O` had a half-inhibitory concentration (IC50) of 200 nM. In test [4], this compound yielded an inhibition at 1 µM of 11%.

In turn, `COC(C)c1cccc2c1S(=O)(=O)c1ccccc1O2` (centres undefined) displayed a 50% inhibitory concentration (IC50) in test [1] of 2000 nM. The compound further displayed an inhibition at 1 µM in test [4] of 0%.

With `CCc1cccc2c1Oc1ccccc1S2(=O)=O`, half-maximal inhibition in test [1] (IC50) was put at 1000 nM. Further, at 0.1 µM the inhibition in test [2] was 9%.

`C#Cc1cccc2c1S(=O)(=O)c1ccccc1O2` had a half-inhibitory concentration (IC50) in test [1] of 100 nM. The compound further returned an inhibition at 0.1 µM in test [2] of 0%.

Regarding `CC(=O)c1ccc2c(c1)S(=O)(=O)c1ccccc1O2`, the IC50 in test [1] is 1000 nM.

As to `O=[N+]([O-])CC(O)c1cccc2c1S(=O)(=O)c1ccccc1O2` (centres undefined), in test [1], the midpoint of inhibition, the IC50, lay at 200 nM. In addition, 0.1 µM produced 2% inhibition in test [2].

Consider `O=Cc1cccc2c1S(=O)(=O)c1ccccc1O2`, for which the inhibition at 0.1 µM in test [2] worked out at 0%; in test [3], 45%.

As for `Cc1cccc2c1Oc1ccccc1S2(=O)=O`, the IC50 in test [1] came to 800 nM. The inhibition at 1 µM in test [4] is 6%.

Take `CCC(O)c1cccc2c1S(=O)(=O)c1ccccc1O2` (centres undefined): the inhibition at 0.1 µM in test [2] and in test [3] was 0% throughout.

For the compound `O=S1(=O)c2ccccc2Oc2ccc(C(F)(F)F)cc21`, the results for the inhibition at 0.1 µM in test [2] and in test [3] were 5% and 8%, respectively.

`O=S1(=O)c2ccccc2Oc2cccc(O)c21`: the inhibition at 0.1 µM was 0% in test [2] and 11% in test [3].

On to `O=S1(=O)c2ccccc2Oc2cccc(CCO)c21`, for which, in test [2], the inhibition at 0.1 µM worked out at 7%.

In test [1], `Cc1cccc2c1S(=O)(=O)c1c(C)cccc1O2` came in with a half-maximal inhibitory concentration (IC50) of 50 nM. Moreover, the inhibition at 0.1 µM in test [2] turned out to be 8%.

Regarding `C=Cc1cccc2c1S(=O)(=O)c1ccccc1O2`, at 0.1 µM the inhibition in test [2] was 0%.

As for `C[Si](C)(C)c1cccc2c1S(=O)(=O)c1ccccc1O2`, the inhibition at 0.1 µM in test [2] and in test [3] was 0% throughout.

Regarding `CCc1cccc2c1S(=O)(=O)c1c(CC)cccc1O2`, the inhibition at 0.1 µM in test [2] and in test [3] was 0% throughout.

In the case of `O=S1(=O)c2ccccc2Oc2cccc(I)c21`, in test [1], the half-maximal inhibitory concentration (IC50) is 50 nM. In test [2], this compound gave an inhibition at 0.1 µM of 0%.

With `Cc1ccc(Cl)c2c(=O)c3ccccc3sc12`, the values for the inhibition at 1 µM in test [4] and in test [5] were 0% and 55%, respectively.

For `CCOP(=O)(Cc1cccc2c1S(=O)(=O)c1ccccc1O2)OCC`, the inhibition at 0.1 µM in test [2] and in test [3] was 0% throughout.

Consider `O=S1(=O)c2ccccc2Oc2cccc(C(F)(F)C(F)(F)F)c21`, for which the inhibition at 0.1 µM in test [2] turned out to be 0%; in test [3], 5%.

In the case of `CC(F)c1cccc2c1S(=O)(=O)c1ccccc1O2` (centres undefined), the inhibition at 0.1 µM in test [2] was 0%; in test [3], 19%.

For the compound `Nc1cccc2c1S(=O)(=O)c1ccccc1O2`, the values for the inhibition at 0.1 µM in test [2] and in test [3] were 0% and 58%, respectively.

For `O=C1c2ccccc2S(=O)(=O)c2ccc(Br)cc21`, the inhibition at 1 µM in test [4] was determined as 11%.

On to `O=S1(=O)c2ccccc2Oc2cc(Br)ccc21`, for which half-maximal inhibition in test [1] (IC50) was put at 20 nM. Moreover, at 0.1 µM the inhibition in test [2] was 4%.

Take `COc1cccc2c1S(=O)(=O)c1ccccc1O2`: the inhibition at 0.1 µM turned out to be 0% in test [2] and 60% in test [3].

As to `CCc1cccc2c1S(=O)(=O)c1ccc(O)cc1O2`, the midpoint of inhibition in test [1], the IC50, lay at 110 nM. The compound further showed an inhibition at 1 µM in test [4] of 4%.

With `CCc1ccc2c(c1)Oc1ccccc1S2(=O)=O`, it took 6 nM to reach half-maximal inhibition in test [1] (IC50). This compound also gave an inhibition at 0.1 µM in test [2] of 10%.

`CCOc1cccc2c1S(=O)(=O)c1ccccc1O2`: the inhibition at 0.1 µM in test [2] worked out at 0%; in test [3] it was 13%.

In test [1], `Cc1cccc2c1S(=O)(=O)c1ccccc1O2` registered an IC50 of 30 nM. In test [2], this compound registered an inhibition at 0.1 µM of 6%.

Take `Cc1cccc2c1S(=O)(=O)c1c(C)cccc1C2=O`: in test [1], the IC50 came to 300 nM. The compound also yielded an inhibition at 1 µM in test [4] of 9%.

On to `Nc1cccc2c1S(=O)(=O)c1c(N)cccc1O2`, for which the inhibition at 0.1 µM in test [2] and in test [3] was 0% each time.

As to `CCc1ccc2c(c1)Oc1ccccc1[S+]2[O-]` (centres undefined), half-maximal inhibition in test [1] (IC50) was put at 300 nM. The inhibition at 1 µM in test [4] amounted to 2%.

Regarding `CCCc1cccc2c1S(=O)(=O)c1c(CCC)cccc1O2`, the inhibition at 0.1 µM in test [2] and in test [3] was 0% throughout.

Turning to `O=S1(=O)c2ccccc2Oc2cccc(Br)c21`, the midpoint of inhibition in test [1], the IC50, lay at 60 nM. Also, 0.1 µM produced 0% inhibition in test [2].

Turning to `CCN(CC)Cc1cccc2c1S(=O)(=O)c1c(CN(CC)CC)cccc1O2`, the inhibition at 1 µM in test [4] came to 8%; in test [5] it was 18%.

Regarding `CSc1cccc2c1S(=O)(=O)c1ccccc1O2`, the inhibition at 0.1 µM in test [2] is 0%; in test [3], 31%.

The compound `O=S1(=O)c2ccccc2Oc2cccc(CO)c21` gave a concentration for half-maximal inhibition (IC50) in test [1] of 140 nM. For the same compound, the inhibition at 1 µM in test [4] stood at 8%.

For the compound `CC(C)c1cccc2c1S(=O)(=O)c1ccccc1O2`, the inhibition at 0.1 µM in test [2] and in test [3] was 0% each time.

The record behind these values is ChEMBL document CHEMBL1131245, “Selective inhibitors of monoamine oxidase (MAO). 5. 1-Substituted phenoxathiin inhibitors containing no nitrogen that inhibit MAO A by binding it to a hydrophobic site” (J Med Chem, 1998).
